Bioassay records as filed in PubChem.
beta cell repl: inducers of beta-cell replication in MIN6 cells | proliferation, % at 10 µM | actives 0.29% (n = 330,000) | AID 2380 | MIN6 cells proliferation, ATPlite luminescence, 48 h; cells starved in 0.2% serum; 100% = growth in 10% serum;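 active = compounds whose signal lies at least 3.5 SD above the mean of all wells on their plate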;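 note: 0% = DMSO-treated cells in low-serum medium and 100% = 10% serum control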
T cruzi repl: T. cruzi replication inhibition | T. cruzi beta-gal in NIH3T3, luminescence, 90 h | inhibition, % (no concentration beside the values) | actives 1.4% (n = 300,000) | AID 1885;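 active = mean inhibition across valid replicates above about 55%, limit read from the data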;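 note: signal also drops with host cell toxicity which is not excluded here; 0% = plate median of DMSO wells and 100% = zero luminescence signal; higher percent means less beta-gal luminescence so fewer parasites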
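Material: NIH/3T3 host cells with β-galactosidase reporter T. cruzi; Input: 5,000 host fibroblasts per well; Medium: DMEM, 2% fetal bovine serum; Compound: 50 nL DMSO compound solution per well; Schedule: 3 h host attachment, then at least 90 h co-culture; Detection: luminescent β-galactosidase signal after 60 min lysis.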
NR1D1 modulator: modulates human Rev-erb alpha binding to DNA; P20393; Rev-erbα–FITC-DNA binding, fluorescence polarization, 90 min; activity, % at 10 µM; actives 0.79% (n = 370,000); AID 1259318;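 active = activity above about 14%, limit read from the data; passing the limit was not always enough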;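 note: 0% = DMSO wells with 35 nM protein and 100% = DMSO wells with 750 nM protein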
Target sequence (P20393 whole entry, looked up): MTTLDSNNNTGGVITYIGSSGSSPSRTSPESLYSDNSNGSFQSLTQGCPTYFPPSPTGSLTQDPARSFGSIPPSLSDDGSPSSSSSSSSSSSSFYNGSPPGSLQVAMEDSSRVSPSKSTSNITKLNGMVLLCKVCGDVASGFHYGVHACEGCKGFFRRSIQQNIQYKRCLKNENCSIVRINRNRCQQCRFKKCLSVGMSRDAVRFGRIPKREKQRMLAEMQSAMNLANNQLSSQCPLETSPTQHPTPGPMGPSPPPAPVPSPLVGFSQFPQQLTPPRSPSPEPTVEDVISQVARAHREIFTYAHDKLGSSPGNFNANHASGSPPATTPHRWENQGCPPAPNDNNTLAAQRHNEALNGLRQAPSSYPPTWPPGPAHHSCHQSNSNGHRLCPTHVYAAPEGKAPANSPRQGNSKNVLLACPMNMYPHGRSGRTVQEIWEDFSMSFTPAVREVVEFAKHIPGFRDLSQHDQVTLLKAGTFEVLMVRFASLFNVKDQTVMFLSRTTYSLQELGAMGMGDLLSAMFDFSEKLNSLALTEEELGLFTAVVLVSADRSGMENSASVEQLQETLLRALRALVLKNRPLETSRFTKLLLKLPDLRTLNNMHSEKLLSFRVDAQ
H9c2 TAG inh: triacylglycerol accumulation inhibition | actives 0.66% (n = 230,000) | inhibition, % at 12.5 µM | H9c2 cells, Nile Red lipid (TAG) fluorescence; cells loaded with 200 µM oleic acid | AID 651582;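 active = pattern-corrected inhibition of lipid staining of at least 50% with the nuclear-stain viability signal not falling by more than 50%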;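 note: 0% = DMSO wells and 100% = triacsin C control wells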
hiPSC survival: increases survival of single human iPS cells. actives 0.044% (n = 360,000). hiPSC single-cell survival, ATPlite luminescence; 100% = ROCK inhibitor wells, 0% = DMSO. survival enhancement, % at 20 µM; in the data active = survival enhancement above about 18%;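 note: cells exposed to compounds for 16 hours before the ATP read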
PG9 Ab binder: PG9 antibody binding by small molecule. TR-FRET gp120-PG9 antibody binding. inhibition, % at 6.7 µM. actives 0.43% (n = 360,000); in the data active = inhibition above about 8.5%
Active calls of the source: *; · = not tested or not shown. Rows were chosen to be rich in hits. Some 2.9% of all compounds tested hit in one or more screens of this group.

SMILES	beta cell repl	T cruzi repl	NR1D1 modulator	H9c2 TAG inh	hiPSC survival	PG9 Ab binder
Cc1c(NC(=O)C(C)OC(=O)c2ccc([N+](=O)[O-])s2)c(=O)n(-c2ccccc2)n1C (centres undefined)	0	86*	-1	3	0	2
CN1CCN(c2nc(-c3ccc(Br)cc3)nnc2-c2ccccc2)CC1	-4	65*	·	25	-2	-1
O=C(C1CCC(CNS(=O)(=O)c2ccccc2)CC1)N1CCCCC1 (centres undefined)	-1	-14	-1	·	0	0
COc1ccc(C(=O)NC(CCSC)C(=O)N2CCCCCC2)cc1 (centres undefined)	0	2	-2	·	0	-1
Cc1ccc(S(=O)(=O)NC(CC(C)C)C(=O)Nc2ccncc2)cc1 (centres undefined)	-3	6	-3	-2	0	-1
COc1ccc(NC(=O)COc2ccc(Br)cc2)c(OC)c1	0	-1	8	·	0	2
Nc1nc(SCC(=O)Nc2ccccc2)nc2nc3c(cc12)CCCC3	0	3	6	·	0	-1
COc1cc(OC)cc(C(=O)NC(=S)N2CCCCC2c2cccnc2)c1 (centres undefined)	-3	62*	-7	·	0	0
CCN(CC(=O)NCc1cccs1)C(=O)c1ccc([N+](=O)[O-])o1	-4	63*	-4	1	0	1
CN(C)CCCN(C(=O)c1ccc(C(=O)c2ccccc2)cc1)c1nc2ccc(F)cc2s1	-8	57*	4	·	0	-2
CCC(=O)OCCNc1cc(Sc2nccn2C)c2nonc2c1[N+](=O)[O-]	·	55*	4	69*	0	-1
CCc1nc(Nc2cccc(O)c2)c2oc3ccccc3c2n1	-2	5	·	·	1	·
O=C(Nc1ccc(Cl)c([N+](=O)[O-])c1)C(Sc1ccccc1)c1ccccc1 (centres undefined)	-6	64*	3	·	-1	-1
CC(C)(C)n1nnnc1C(c1cccnc1)N1CCN(c2ccccc2)CC1 (centres undefined)	-2	55*	-10	-10	2	-1
O=C(CN(Cc1ccccc1)C(=O)c1csnn1)NCCc1ccccc1	-1	3	3	·	0	1
CCN(CC)c1ccc(/C=N/NC(=O)c2ccoc2C)c(O)c1	-6	57*	0	50	-1	-5
CCn1cc(CN2CCC(n3nccc3NC(=O)Cc3ccccc3)CC2)cn1	4	8	-2	12	0	1
CCOc1ccc2nc(SCC(=O)NNC(=O)c3ccco3)c(C)cc2c1	1	-2	2	·	-1	-1
N/C(=N\OC(=O)c1ccc2c(c1)OCO2)c1cccc(Br)c1	-6	-5	0	-1	0	0
Cc1cc(SCC(=O)N/N=C/c2ccc(O)cc2O)c(C)cc1Br	-5	62*	1	·	0	-3
COc1ccc(NS(=O)(=O)c2cccc(NC(=O)c3cnccn3)c2)cc1Br	-2	68*	-1	·	0	0
COc1ncccc1-c1nnn(-c2ccc(C)cc2)n1	-4	-4	-7	7	-1	-2
CN1/C(=C/C=C(C#N)C#N)C=Cc2ccccc21	-4	6	-10	-41	0	-3
CCCOc1ccc(NC(=O)OC2CCN(C)CC2)cc1	0	55*	-5	·	-3	0
C/C(=N\NC(=O)c1cc([N+](=O)[O-])cc([N+](=O)[O-])c1)c1ccco1	-2	57*	-7	2	0	-2
SMILES	beta cell repl	T cruzi repl	NR1D1 modulator	H9c2 TAG inh	hiPSC survival	PG9 Ab binder
Cc1cc(=O)n2[nH]c(-c3ccc(C(C)(C)C)cc3)cc2n1	-6	63*	-2	·	-2	1
Cc1ccc(-c2nn(-c3ccccc3)cc2CNCc2ccccc2)cc1	-6	62*	-4	·	-2	-2
COC(=O)c1ccc2nc(-c3ccc(OC)c(OC)c3)c(Cc3ccccc3C(F)(F)F)n2c1	·	·	-2	·	·	-2
COc1ccccc1/C=C/C(=O)OCC(=O)Nc1ccccc1Sc1ccccc1	2	-6	7	-14	0	1
O=C(/C=C/c1ccccc1)NC(NC(=S)Nc1cc(Cl)ccc1Cl)C(Cl)(Cl)Cl (centres undefined)	-5	75*	3	·	-1	2
CC1(C)CC2CC(C)(CN2S(=O)(=O)c2ccc(C(=O)Nc3ccc(S(=O)(=O)N4CCOCC4)cc3)cc2)C1 (centres undefined)	-4	55*	1	-12	-3	-2
CC(C)(C)C1CCC(CN2C(Nc3ccccc3)=NC[C@@H]2Cc2ccccc2)CC1 (some centres undefined)	-6	·	-5	113*	-4	0
COc1ccc(N2CCN(C(CNC(=O)C(=O)NCCCn3ccnc3)c3cccnc3)CC2)cc1 (centres undefined)	2	63*	-3	·	-2	-1
CCC1Nc2ncnc(N3CCN(c4ccccc4)CC3)c2N(Cc2ccc(Br)cc2)C1=O (centres undefined)	-7	58*	0	·	-3	-3
Cc1nn(C2CCCCC2)c(N)c1-c1ccccc1	-1	21	3	·	0	0
COc1ccc(C(=O)N=C2CCC(C#N)=C3c4cc(OC)c(OC)cc4CCN23)cc1	7.2*	-8	2	·	0	-3
COc1cc(CNC2CCCC2)cc(Cl)c1OCc1ccccc1F	-4	58*	·	·	-1	1
Cc1cc(C(=O)NNC(=O)Cc2ccc(Cl)cc2)c(C)o1	-2	-16	-2	7	0	-2
Cc1[nH]n(-c2ccccc2)c(=O)c1C(C[N+](=O)[O-])c1ccccc1Cl (centres undefined)	-4	-16	-5	·	1	-3
O=C(c1ccc([N+](=O)[O-])o1)N1CCN(c2nc3c(F)cc(F)cc3s2)CC1	-7	56*	-3	2	0	2
O=C(COc1ccc2c3c(c(=O)oc2c1)CCC3)N1CCCC1	-1	1	5	·	0	-2
O=C(Nc1nc(SCc2ccc(F)cc2)ns1)c1ccco1	-3	-8	-7	·	-1	-1
CCN1/C(=C/c2ccc3cc(C)ccc3[n+]2CC)Sc2ccc3sccc3c21	-6	60*	·	-109	-1	·
COc1ccc(-c2nn(-c3ccccc3)cc2C(=O)N/N=C/c2ccc([N+](=O)[O-])o2)cc1	-5	90*	-2	21	-1	-2
CCN(CC)CCNc1nc(-c2ccccc2)c2c(c1C#N)CC(C)(C)OC2	3	56*	0	-3	-2	1
CCS(=O)(=O)c1ncc(Cl)c(C(=O)Nc2ccc(S(=O)(=O)N3CCCC(C)C3)cc2)n1 (centres undefined)	0	56*	4	·	20*	0
NC(=O)/C(=C\c1ccc([N+](=O)[O-])o1)c1ccco1	·	·	-5	-12	-1	-4
CC(C)(C)c1ccc(C(=O)CC(Sc2ccc(Cl)cc2)C(=O)O)cc1 (centres undefined)	-6	60*	-2	12	-3	-1
